The source made the active and inactive calls. The calls are words filed in the database; no cut-off is given here.
Assays:
Acinetobacter baumannii [1] = test: Inhibition of Acinetobacter baumannii biofilm formation at 100 uM after 24 hrs by crystal violet reporter assay; type: functional
In short: (§1)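 Biofilm formation measured by crystal violet reporter assay. Each compound was first screened at 100 µM. Compounds giving >95% inhibition then went to dose-response studies to derive IC50. Values are means of three or more experiments.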

Escherichia coli [2] = test: Inhibition of Escherichia coli biofilm formation at 100 uM after 24 hrs by crystal violet reporter assay; type: functional; in short: as §1
Pseudomonas aeruginosa [3] = test: Inhibition of Pseudomonas aeruginosa PA14 biofilm formation at 100 uM after 24 hrs by crystal violet reporter assay; type: functional; conditions: PA14, 24 h; in short: as §1
Pseudomonas aeruginosa [4] = test: Dispersion of Pseudomonas aeruginosa PA14 established biofilm at 100 uM after 24 hrs by crystal violet reporter assay; type: functional, organism-based
Escherichia coli [5] = test: Inhibition of Escherichia coli biofilm formation after 24 hrs by crystal violet reporter assay; type: functional, organism-based; in short: as §1
Acinetobacter baumannii [6] = test: Inhibition of Acinetobacter baumannii biofilm formation after 24 hrs by crystal violet reporter assay; type: functional, organism-based; in short: as §1
Acinetobacter baumannii [7] = test: Dispersion of Acinetobacter baumannii established biofilm at 100 uM after 24 hrs by crystal violet reporter assay; type: functional
Pseudomonas aeruginosa [8] = test: Inhibition of Pseudomonas aeruginosa PA14 biofilm formation after 24 hrs by crystal violet reporter assay; type: functional, organism-based; conditions: PA14, 24 h; in short: as §1
Escherichia coli [9] = test: Dispersion of Escherichia coli established biofilm at 50 uM after 24 hrs by crystal violet reporter assay; type: functional
Escherichia coli [10] = test: Toxicity in Escherichia coli assessed as inhibition of planktonic growth at IC50 concentration measured up to 24 hrs; type: organism-based; conditions: in vivo

IC50 (Escherichia coli [5]) [µM]	Compound	Activity (Pseudomonas aeruginosa [4])	further results
–	Nc1ncc(-c2ccc(-n3cc(-c4cc(F)cc(F)c4)nn3)cc2)[nH]1	–	inhibition at 100 µM (Acinetobacter baumannii [1]): 21%; inhibition at 100 µM (Escherichia coli [2]): 35%; inhibition at 100 µM (Pseudomonas aeruginosa [3]): < 5%
–	Nc1ncc(-c2cccc(NC(=O)c3cc(F)cc(F)c3)c2)[nH]1	inactive	inhibition at 100 µM (Escherichia coli [2]): 64%; inhibition at 100 µM (Pseudomonas aeruginosa [3]): < 5%
–	Nc1ncc(-c2ccccc2NC(=O)c2cc(F)cc(F)c2)[nH]1	inactive	inhibition at 100 µM (Escherichia coli [2]): < 5%; inhibition at 100 µM (Pseudomonas aeruginosa [3]): < 5%
16.5	CCCCCc1ccc(C(=O)Nc2cccc(-c3cnc(N)[nH]3)c2)cc1	inactive	–
–	CCCCCCCCCC(=O)Nc1ccccc1-c1cnc(N)[nH]1.Cl	inactive	IC50 (Acinetobacter baumannii [6]): 43 µM; Activity (Acinetobacter baumannii [7]): 40%
–	CCCCCCC(=O)Nc1cccc(-c2cnc(N)[nH]2)c1	inactive	IC50 (Pseudomonas aeruginosa [8]): 39.4 µM
43.4	Nc1ncc(-c2cccc(NC(=O)C34CC5CC(CC(C5)C3)C4)c2)[nH]1	inactive	–
5.2	Cl.Nc1ncc(-c2ccc(NC(=O)c3cc(F)cc(F)c3)cc2)[nH]1	inactive	Activity (Escherichia coli [9]): 51%; Activity (Escherichia coli [10]): Non-toxic; IC50 (Pseudomonas aeruginosa [8]): 27.6 µM
47	Nc1ncc(-c2cccc(NC(=O)CCC3CCCC3)c2)[nH]1	inactive	–
–	CCCCCCC(=O)Nc1ccc(-c2cnc(N)[nH]2)cc1	inactive	IC50 (Pseudomonas aeruginosa [8]): 16.8 µM
39.4	CCCCCc1ccc(C(=O)Nc2ccc(-c3cnc(N)[nH]3)cc2)cc1	inactive	–
16.3	Cl.Nc1ncc(-c2ccc(NC(=O)/C=C/c3ccccc3)cc2)[nH]1	inactive	Activity (Escherichia coli [9]): 67%

From ChEMBL document CHEMBL1155530, “Identification of aryl 2-aminoimidazoles as biofilm inhibitors in Gram-negative bacteria” (Bioorg Med Chem Lett, 2010)
